The record followed here is ChEMBL document CHEMBL1250495, “Synthesis and antimicrobial activities of novel 1H-dibenzo[a,c]carbazoles from dehydroabietic acid” (2010).

Common to all, as to format: functional
One assay has as its system Bacillus subtilis. Put plainly: Antimicrobial activity against Bacillus subtilis CGMCC 1.1162 after 24 hrs by modified microdilution method. To be noted: CGMCC 1.1162, 24 h. The method in brief: (§1)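 Broth microdilution. Compounds were dissolved in 20% DMSO and serially diluted twofold, then mixed with an equal volume of bacteria in Martin's broth (~10^5 CFU/ml). Amikacin sulfate was the positive control and 20% DMSO the negative control. Wells were incubated at 37 °C for 24 h and scored visually for growth. MIC is the lowest concentration inhibiting growth.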

Another assay deals with Staphylococcus aureus. As to the kind of experiment: Antimicrobial activity against Staphylococcus aureus CGMCC 1.1361 after 24 hrs by modified microdilution method. To be noted: CGMCC 1.1361, 24 h. In short, it runs like this: as §1
In general terms: Broth dilution looks for growth in wells or tubes with falling amounts of substance.

A further assay has as its system Escherichia coli. As to the kind of experiment: Antimicrobial activity against Escherichia coli CGMCC 1.1571 after 24 hrs by modified microdilution method. To be noted: CGMCC 1.1571, 24 h. The method in brief:
as §1

The next assay relates to Pseudomonas fluorescens. As to the kind of experiment: Antimicrobial activity against Pseudomonas fluorescens CGMCC 1.1828 after 24 hrs by modified microdilution method. To be noted: CGMCC 1.1828, 24 h. The method in brief:
as §1

Another assay concerns Trichophyton rubrum. Put plainly: Antimicrobial activity against Trichophyton rubrum ATCC 10218 after 48 hrs by modified microdilution method. To be noted: ATCC 10218, 48 h. The method in brief:
(§2)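 Fungal MIC by modified microdilution. Twofold serial dilutions of compound in 20% DMSO were combined with an equal volume of inoculum in PD broth (~10^5 CFU/ml). Ketoconazole was the positive control and 20% DMSO the negative control. Plates were incubated 48 h at 28 °C and inspected for growth. MIC is the lowest concentration without visible growth.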

The test system of the next assay is Candida albicans. As to the kind of experiment: Antimicrobial activity against Candida albicans CGMCC 2.2086 after 48 hrs by modified microdilution method. To be noted: CGMCC 2.2086, 48 h. In short, it runs like this: as §2
The subject of another assay is Aspergillus niger. As to the kind of experiment: Antimicrobial activity against Aspergillus niger CGMCC 3.316 after 48 hrs by modified microdilution method. To be noted: CGMCC 3.316, 48 h. The method in brief: as §2

≈ marks a conversion by molar mass, not a printed value. Bounds are passed on as bounds.

Usually MIC stands for the lowest concentration found to suppress growth. A high value points to a less susceptible organism. In the case of `COC(=O)[C@]1(C)CCC[C@]2(C)c3ccc(C(C)C)cc3-c3[nH]c4ccccc4c3[C@@H]12`, the MIC is 31.2 µg/mL (≈ 77.7 µM) against Bacillus subtilis; 62.5 µg/mL (≈ 156 µM) in the assay with Staphylococcus aureus; > 100 µg/mL with Escherichia coli; 62.5 µg/mL (≈ 156 µM) in the assay on Pseudomonas fluorescens; > 100 µg/mL in the assay on Trichophyton rubrum; > 100 µg/mL in the assay on Candida albicans. In the assay on Aspergillus niger, the MIC is > 100 µg/mL.

`COC(=O)[C@]1(C)CCC[C@]2(C)c3ccc(C(C)C)cc3-c3[nH]c4ccc(C)cc4c3[C@@H]12`: the minimal inhibitory concentration (MIC) against Bacillus subtilis was 31.2 µg/mL (≈ 75.1 µM); with Staphylococcus aureus, 62.5 µg/mL (≈ 150 µM); against Escherichia coli, > 100 µg/mL; against Pseudomonas fluorescens, 31.2 µg/mL (≈ 75.1 µM); against Trichophyton rubrum it was 62.5 µg/mL (≈ 150 µM); in the assay on Candida albicans it was > 100 µg/mL. Also, the MIC against Aspergillus niger was > 100 µg/mL.

Turning to `COC(=O)[C@]1(C)CCC[C@]2(C)c3ccc(C(C)C)cc3-c3[nH]c4c(C)cccc4c3[C@@H]12`, the MIC with Bacillus subtilis, with Staphylococcus aureus, with Escherichia coli, against Pseudomonas fluorescens, with Trichophyton rubrum and against Candida albicans was > 100 µg/mL in each case. Besides, in the assay on Aspergillus niger, the minimum inhibitory concentration (MIC) was > 100 µg/mL.

Regarding `COC(=O)[C@]1(C)CCC[C@]2(C)c3ccc(C(C)C)cc3-c3[nH]c4ccc(F)cc4c3[C@@H]12`, the MIC against Bacillus subtilis was 1.9 µg/mL (≈ 4.53 µM); against Staphylococcus aureus, 3.9 µg/mL (≈ 9.3 µM); in the assay with Escherichia coli, 15.6 µg/mL (≈ 37.2 µM); against Pseudomonas fluorescens, 7.8 µg/mL (≈ 18.6 µM); with Trichophyton rubrum, > 100 µg/mL; against Candida albicans it was 62.5 µg/mL (≈ 149 µM). Further, the minimal inhibitory concentration (MIC) against Aspergillus niger was > 100 µg/mL.

As to `COC(=O)[C@]1(C)CCC[C@]2(C)c3ccc(C(C)C)cc3-c3[nH]c4c(F)cccc4c3[C@@H]12`, the MIC was 7.8 µg/mL (≈ 18.6 µM) in the assay with Bacillus subtilis; 31.2 µg/mL (≈ 74.4 µM) against Staphylococcus aureus; 31.2 µg/mL (≈ 74.4 µM) against Escherichia coli; 15.6 µg/mL (≈ 37.2 µM) in the assay on Pseudomonas fluorescens; 62.5 µg/mL (≈ 149 µM) against Trichophyton rubrum; 31.2 µg/mL (≈ 74.4 µM) in the assay with Candida albicans. In addition, 62.5 µg/mL (≈ 149 µM) was the least that counted as inhibitory with Aspergillus niger (MIC).

Turning to `COC(=O)[C@]1(C)CCC[C@]2(C)c3ccc(C(C)C)cc3-c3[nH]c4ccc(Cl)cc4c3[C@@H]12`, the MIC was 3.9 µg/mL (≈ 8.95 µM) against Bacillus subtilis; 3.9 µg/mL (≈ 8.95 µM) against Staphylococcus aureus; 15.6 µg/mL (≈ 35.8 µM) against Escherichia coli; 31.2 µg/mL (≈ 71.6 µM) in the assay with Pseudomonas fluorescens; > 100 µg/mL in the assay with Trichophyton rubrum; > 100 µg/mL against Candida albicans. For the same molecule, the MIC with Aspergillus niger is > 100 µg/mL.

Consider `COC(=O)[C@]1(C)CCC[C@]2(C)c3ccc(C(C)C)cc3-c3[nH]c4c(Cl)cccc4c3[C@@H]12`, for which the MIC against Bacillus subtilis is 31.2 µg/mL (≈ 71.6 µM); against Staphylococcus aureus, 31.2 µg/mL (≈ 71.6 µM); in the assay with Escherichia coli, > 100 µg/mL; against Pseudomonas fluorescens, > 100 µg/mL; in the assay with Trichophyton rubrum, > 100 µg/mL; against Candida albicans, > 100 µg/mL. Moreover, the MIC against Aspergillus niger is > 100 µg/mL.

On to `COC(=O)[C@]1(C)CCC[C@]2(C)c3ccc(C(C)C)cc3-c3[nH]c4ccc(Br)cc4c3[C@@H]12`, for which the MIC is 15.6 µg/mL (≈ 32.5 µM) against Bacillus subtilis; 31.2 µg/mL (≈ 64.9 µM) against Staphylococcus aureus; 31.2 µg/mL (≈ 64.9 µM) in the assay on Escherichia coli; 15.6 µg/mL (≈ 32.5 µM) against Pseudomonas fluorescens; > 100 µg/mL against Trichophyton rubrum; > 100 µg/mL with Candida albicans. Moreover, the MIC in the assay with Aspergillus niger is > 100 µg/mL.

As for `COC(=O)[C@]1(C)CCC[C@]2(C)c3ccc(C(C)C)cc3-c3[nH]c4c(Br)cccc4c3[C@@H]12`, the MIC with Bacillus subtilis was 62.5 µg/mL (≈ 130 µM); in the assay on Staphylococcus aureus, > 100 µg/mL; against Escherichia coli it was > 100 µg/mL; in the assay on Pseudomonas fluorescens, 62.5 µg/mL (≈ 130 µM); in the assay with Trichophyton rubrum, > 100 µg/mL; with Candida albicans, > 100 µg/mL. For the same molecule, the minimum inhibitory concentration (MIC) in the assay on Aspergillus niger was > 100 µg/mL.

Regarding `COC(=O)[C@]1(C)CCC[C@]2(C)c3ccc(C(C)C)cc3-c3[nH]c4ccc(OC)cc4c3[C@@H]12`, the MIC with Bacillus subtilis was 62.5 µg/mL (≈ 145 µM); against Staphylococcus aureus, 31.2 µg/mL (≈ 72.3 µM); against Escherichia coli, > 100 µg/mL; against Pseudomonas fluorescens, > 100 µg/mL; with Trichophyton rubrum, > 100 µg/mL; with Candida albicans it was 62.5 µg/mL (≈ 145 µM). The MIC in the assay with Aspergillus niger is > 100 µg/mL.

In the case of `COC(=O)[C@]1(C)CCC[C@]2(C)c3ccc(C(C)C)cc3-c3[nH]c4c(OC)cccc4c3[C@@H]12`, the MIC is > 100 µg/mL in the assay with Bacillus subtilis; 62.5 µg/mL (≈ 145 µM) against Staphylococcus aureus; > 100 µg/mL against Escherichia coli; > 100 µg/mL in the assay on Pseudomonas fluorescens; > 100 µg/mL against Trichophyton rubrum; > 100 µg/mL with Candida albicans. Moreover, the MIC against Aspergillus niger is > 100 µg/mL.

In the case of `CCOc1ccc2[nH]c3c(c2c1)[C@H]1[C@](C)(C(=O)OC)CCC[C@]1(C)c1ccc(C(C)C)cc1-3`, the MIC is 62.5 µg/mL (≈ 140 µM) in the assay with Bacillus subtilis; > 100 µg/mL in the assay with Staphylococcus aureus; 62.5 µg/mL (≈ 140 µM) against Escherichia coli; 31.2 µg/mL (≈ 70 µM) in the assay on Pseudomonas fluorescens; 62.5 µg/mL (≈ 140 µM) in the assay on Trichophyton rubrum; 62.5 µg/mL (≈ 140 µM) with Candida albicans. Also, in the assay on Aspergillus niger, the MIC was > 100 µg/mL.

As for `COC(=O)[C@]1(C)CCC[C@]2(C)c3ccc(C(C)C)cc3-c3[nH]c4ccc([N+](=O)[O-])cc4c3[C@@H]12`, the MIC is 7.8 µg/mL (≈ 17.5 µM) in the assay on Bacillus subtilis; 7.8 µg/mL (≈ 17.5 µM) against Staphylococcus aureus; 15.6 µg/mL (≈ 34.9 µM) against Escherichia coli; 15.6 µg/mL (≈ 34.9 µM) against Pseudomonas fluorescens; 62.5 µg/mL (≈ 140 µM) with Trichophyton rubrum; 31.2 µg/mL (≈ 69.9 µM) against Candida albicans. Besides, the MIC with Aspergillus niger is > 100 µg/mL.

As to `COC(=O)[C@]1(C)CCC[C@]2(C)c3ccc(C(C)C)cc3C(=O)C[C@@H]12`, the MIC against Bacillus subtilis is 31.2 µg/mL (≈ 95 µM); with Staphylococcus aureus, 31.2 µg/mL (≈ 95 µM); with Escherichia coli it was > 100 µg/mL; against Pseudomonas fluorescens it was 62.5 µg/mL (≈ 190 µM); in the assay on Trichophyton rubrum it was > 100 µg/mL; with Candida albicans it was > 100 µg/mL. Besides, the minimum inhibitory concentration (MIC) against Aspergillus niger was > 100 µg/mL.

Take `NCC[C@H](O)C(=O)N[C@@H]1C[C@H](N)[C@@H](O[C@H]2O[C@H](CN)[C@@H](O)[C@H](O)[C@H]2O)[C@H](O)[C@H]1O[C@H]1O[C@H](CO)[C@@H](O)[C@H](N)[C@H]1O` [AMIKACIN]: the MIC worked out at 0.9 µg/mL (≈ 1.54 µM) in the assay with Bacillus subtilis, 0.9 µg/mL (≈ 1.54 µM) against Staphylococcus aureus, 1.9 µg/mL (≈ 3.24 µM) against Escherichia coli and 0.9 µg/mL (≈ 1.54 µM) in the assay with Pseudomonas fluorescens.

As to `CC(=O)N1CCN(c2ccc(OCC3COC(Cn4ccnc4)(c4ccc(Cl)cc4Cl)O3)cc2)CC1` (configuration not stated) [KETOCONAZOLE], the values for the MIC in the assay on Trichophyton rubrum, in the assay on Candida albicans and in the assay on Aspergillus niger were 3.9 µg/mL (≈ 7.34 µM), 3.9 µg/mL (≈ 7.34 µM) and 7.8 µg/mL (≈ 14.7 µM), respectively.

Take `COC(=O)[C@]1(C)CCC[C@]2(C)c3ccc(C(C)C)cc3CC[C@@H]12` [METHYL DEHYDROABIETATE]: the MIC in the assay on Bacillus subtilis is > 100 µg/mL; in the assay on Staphylococcus aureus it was 62.5 µg/mL (≈ 199 µM); against Escherichia coli, > 100 µg/mL; in the assay on Pseudomonas fluorescens, > 100 µg/mL; with Trichophyton rubrum, > 100 µg/mL; with Candida albicans, > 100 µg/mL. In the assay on Aspergillus niger, the MIC is > 100 µg/mL.
